How the values were obtained:
[1] = system: LNCaP (AR+) androgen-sensitive human prostate adenocarcinoma cells; assay: MTT antiproliferative activity assay on LNCaP cells; type: cell-based
[2] = system: PC3 (AR−) androgen-insensitive human prostate adenocarcinoma cells; assay: MTT antiproliferative activity assay on PC3 cells; type: cell-based; details: 48 h, read-out: IC50 (concentration of drug inhibiting cell growth by 50%), PC3 (AR−)
recombinant CYP3A4 = recombinant CYP3A4 (Homo sapiens, UniProt P08684); assay: Equilibrium spectral titration of recombinant CYP3A4; type: binding; details: for high spin content: estimated at the end of equilibrium titrations relative to azamulin-bound CYP3A4 (100% high-spin conversion); for Kd: read-out: S50, ligand concentration at half-saturation (equivalent to Kd), 0.1 M phosphate buffer, pH 7.4; for Kd / nH, Hill coefficient: sigmoidal fittings to titration plots, mean of three ± SD
Method in brief: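 Codon-optimized full-length human CYP3A4 (1.5–2 μM) in 0.1 M phosphate buffer, pH 7.4, with 20% glycerol and 1 mM dithiothreitol, at ambient temperature. DMSO-dissolved ligand added in small aliquots (final solvent <2%). Titration plots were built from difference absorbance spectra. Sigmoidal fits gave S50 (half-saturation ligand concentration, equivalent to Kd) and Hill coefficient; hyperbolic fits gave Kd.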

recombinant CYP3A4, sequence (P08684 whole entry): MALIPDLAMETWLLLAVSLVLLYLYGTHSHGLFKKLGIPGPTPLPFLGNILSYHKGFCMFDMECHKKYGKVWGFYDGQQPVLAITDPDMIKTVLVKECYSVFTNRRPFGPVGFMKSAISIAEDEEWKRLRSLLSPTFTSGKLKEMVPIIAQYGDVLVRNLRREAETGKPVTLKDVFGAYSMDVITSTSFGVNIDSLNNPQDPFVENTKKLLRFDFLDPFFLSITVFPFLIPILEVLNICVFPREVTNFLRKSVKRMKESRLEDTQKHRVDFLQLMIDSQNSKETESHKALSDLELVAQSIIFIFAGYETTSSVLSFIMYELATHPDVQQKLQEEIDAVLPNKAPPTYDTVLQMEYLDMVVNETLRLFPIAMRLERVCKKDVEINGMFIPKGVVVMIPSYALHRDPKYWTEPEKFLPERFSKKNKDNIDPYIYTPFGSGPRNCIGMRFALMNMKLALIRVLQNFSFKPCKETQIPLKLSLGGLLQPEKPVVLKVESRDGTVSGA

Row | Compound | high spin content (recombinant CYP3A4) [%] | Kd (recombinant CYP3A4) [µM] | nH, Hill coefficient (recombinant CYP3A4) | other results
1 | CC(=O)O[C@]1(C(C)=O)CC[C@H]2[C@@H]3C=C(Cl)C4=CC(=O)[C@@H]5C[C@@H]5[C@]4(C)[C@H]3CC[C@@]21C [CPA, cyproterone acetate, reference compound] |  |  |  | IC50 ([1]; Homo sapiens, LNCaP/AR, 48 h, read-out: IC50 (concentration of drug inhibiting cell growth by 50%), LNCaP (AR+)): 40.7 µM; IC50 [2]: 84.3 µM
2 | C=CC[C@]1(O)CC[C@H]2[C@@H]3CCC4=CC(=O)CC[C@]4(C)[C@H]3CC[C@@]21C [Compound 10, 17α-allyl-androst-4-en-3-one-17β-ol] | 70 ± 2 | 22 ± 4 | 1.52 ± 0.02 | 
3 | C[C@]12CCC(=O)C=C1CC[C@@H]1[C@@H]2CC[C@@]2(C)[C@H]1CC[C@@]2(O)C/C=C/C[C@]1(O)CC[C@H]2[C@@H]3CCC4=CC(=O)CC[C@]4(C)[C@H]3CC[C@@]21C [Compound 11, ((E)-17,17’-(but-2-ene-1,4-diyl))bis(androst-4-en-3-one-17β-ol)] | 92 ± 4 |  |  | fold more potent than the reference drug CPA ([1]; LNCaP (AR+) cells, ratio of IC50): ~ 3.5 times; fold more potent on AR+ LNCaP than AR− PC3 cells ([1]; ratio of IC50 PC3 / LNCaP): ~ 3.7 times; fold higher affinity for CYP3A4 compared to 15 (recombinant CYP3A4; ratio of Kd): 40 fold
4 | C=CC[C@]1(O)CC[C@H]2[C@@H]3CC[C@H]4CC(=O)CC[C@]4(C)[C@H]3CC[C@@]21C [Compound 14, 17α-allyl-androst-3-one-17β-ol] | 71 ± 3 | 17 ± 2 | 1.76 ± 0.06 | 
5 | C[C@]12CCC(=O)C[C@@H]1CC[C@@H]1[C@@H]2CC[C@@]2(C)[C@H]1CC[C@@]2(O)C/C=C/C[C@]1(O)CC[C@H]2[C@@H]3CC[C@H]4CC(=O)CC[C@]4(C)[C@H]3CC[C@@]21C [Compound 15, ((E)-17,17’-(but-2-ene-1,4-diyl))bis(androst-3-one-17β-ol)] | 33 ± 3 |  |  | 

— article PMC10246735 (European journal of medicinal chemistry, 2023)
